Assay results reported in ChEMBL document CHEMBL1158186, “Design, synthesis, and bioactivity of putative tubulin ligands with adamantane core” (Bioorg Med Chem Lett, 2008).
Activity calls are given as the source filed them. The rule behind the calls is not given here.

Assays:
A549 [1] = test: Cytotoxicity against human A549 cells; assay type: functional, cell-based
A549 [2] = test: Cytotoxicity against human A549 cells assessed as formation of shortened aggregates of mirotube bundles at 5 uM by immuno-fluorescent microscopy; assay type: functional, cell-based
Summary of the method: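 A549 cells were treated with compound at the concentration given in the line, then fixed with polyformaldehyde. Microtubules were stained with primary mouse anti-α-tubulin and a secondary Alexa 488-labelled rabbit anti-mouse antibody. Cells were examined by immunofluorescence microscopy for microtubule bundles and shortened aggregates.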

Bos taurus [3] = organism: Bos taurus; test: Induction of bovine tubulin aggregation by SDS-PAGE
Summary of the method: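 Sedimentation assay using tubulin purified from bovine brain, incubated with compound. Pellets were resolved by SDS–PAGE. Pelleted tubulin was expressed relative to the amount pelleted after incubation with taxol, set as 100%. DMSO served as the negative control.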

Bos taurus [4] = organism: Bos taurus; test: Induction of bovine tubulin aggregation by electron microscopy using uranyl acetate staining
Summary of the method: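 Tubulin purified from bovine brain was incubated with compound. Samples were negatively stained with uranyl acetate and examined by electron microscopy for aggregates.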

Bos taurus [5] = organism: Bos taurus; test: Induction of bovine tubulin polymerization relative to taxol; design: concentration or dose not given beside the values

SMILES	Activity (Bos taurus [3])	Activity (Bos taurus [4])	Activity (Bos taurus [5])	IC50 (A549 [1])	Activity (A549 [2])
COc1cc2c(c(OC)c1OC)-c1ccc(OC)c(=O)cc1[C@@H](NC(=O)CCCCCC(=O)OC1C3CC4CC1CC(OC(=O)[C@H](O)[C@@H](NC(=O)OC(C)(C)C)c1ccccc1)(C4)C3)CC2 (mixture of isomers)	–	–	–	0.0006 µM	Active
O=C(N[C@@H](c1ccccc1)[C@@H](O)C(=O)OC12CC3CC(CC(C3)C1)C2)c1ccccc1	Active	Active	57.1%	5.6 µM	–
CC(=O)O[C@H]1C(=O)[C@@]2(C)[C@H]([C@H](OC(=O)c3ccccc3)[C@]3(O)C[C@H](OC(=O)[C@H](O)[C@@H](NC(=O)c4ccccc4)c4ccccc4)C(C)=C1C3(C)C)[C@]1(OC(C)=O)CO[C@@H]1C[C@@H]2O [PACLITAXEL]	–	–	–	0.002 µM	–
O=C(CCNC(=O)c1ccccc1)OC12CC3CC(CC(C3)C1)C2	Active	–	32.9%	–	–
CC(C)(C)OC(=O)N[C@@H](c1ccccc1)[C@@H](O)C(=O)O[C@H]1C[C@H]2C[C@@H](C1)C[C@@H](C(=O)OC1COC1)C2	Active	–	25.3%	3.8 µM	–

Now from value to molecule, other results behind:

Activity (Bos taurus [3])	Activity (Bos taurus [4])	Activity (Bos taurus [5])	SMILES	IC50 (A549 [1])	Activity (A549 [2])
Active	Active	32.3%	O=C(N[C@@H](c1ccccc1)[C@@H](O)C(=O)OC12CC3CC(C1)C(OC(=O)c1ccccc1)C(C3)C2)c1ccccc1 (mixture of isomers)	9.5 µM	–
Active	Active	27.1%	CC(C)(C)OC(=O)N[C@@H](c1ccccc1)[C@@H](O)C(=O)OC12CC3CC(C1)CC(C(=O)OC1COC1)(C3)C2	2.5 µM	–
